# Measured values of several laboratories.
# Target: Tyrosine-protein kinase Fyn (FYN, Homo sapiens, UniProt P06241)
SMILES,test,setting,remaining binding [%]
CC1CCCN1c1nccc(-c2cnn3ncccc23)n1 (stereo not drawn),binding,1 µM,69
C=CC(=O)N1CCC(C(=O)NCC(=O)N2CCN(c3nc(-c4cnc(N)nc4C(F)F)nc(N4CCOCC4)n3)CC2)CC1,"binding, competition with immobilised ligand",1 µM,100
Cc1cnc(Nc2ccc(C(=O)N3CCC(N4CCCC4)CC3)cc2)nc1-c1cc2ccccc2s1,"binding, competition with immobilised ligand",1 µM,78
COc1cnc(Nc2cccc(S(N)(=O)=O)c2)nc1N1CCN(c2ccccc2)CC1,"binding, competition with immobilised ligand",1 µM,99
COc1ccc2c(c1)O[C@H](c1ccc(OC)c(OC)c1)C[C@@H]2NC(=O)C1(c2ccc3c(c2)OC(F)(F)O3)CC1,"cell-free assay, competition with immobilised ligand",1 µM,100
C[C@@H](c1ccc(-n2cnc3c(N)ncnc32)cc1)N1CCc2nn(C)c(Cc3ccccc3)c2C1=O,"binding, competition with immobilised ligand",0.1 µM,100
Cn1cc(Cl)c2c(Oc3c(F)cc(Nc4cc(Cl)nc(N)n4)cc3F)ccnc21,"cell-free assay, competition with immobilised ligand",0.1 µM,80
CN(C)c1nccc(-c2cnn3ncccc23)n1,binding,1 µM,100
O=C(c1ccc(Nc2ncc(Cl)c(-c3cc4ccccc4s3)n2)cc1)N1CCC(N2CCCC2)CC1,"binding, competition with immobilised ligand",1 µM,96
CN(C)c1nccc(-c2cnc3ncccn23)n1,binding,1 µM,99
Nc1ncc2c(n1)-c1c([nH]c3ccc(C#CC4CC4)cc13)CCCC2,"binding, competition with immobilised ligand",1 µM,100
C[C@@H]1CCN(c2nccc(-c3cnn4ncccc34)n2)C1,binding,1 µM,88
O=C(c1ccc(Nc2nccc(-c3cc4ccccc4s3)n2)cc1)N1CCC(N2CCCC2)CC1,"binding, competition with immobilised ligand",1 µM,85
CS(=O)(=O)N1CCCC(NC(=O)[C@H](CCC2CCCCC2)NC(=O)c2ccc(CNC(=O)c3cnc4ccccn34)cc2)C1 (stereo partly drawn),"cell-free assay, competition with immobilised ligand",0.1 µM,80
CCN1CCN(Cc2ccc(C(=O)Nc3ccc(C)c(Oc4ccc5c(c4)CC(=O)N5)c3)cc2C(F)(F)F)CC1,"binding, competition with immobilised ligand",1 µM,90
O=C(NCc1ncc(C(F)(F)F)cc1Cl)c1ccc2c(c1)C1(CCS(=O)(=O)CC1)[C@H](C1CC1)N2S(=O)(=O)c1ccc(F)cc1,"cell-free assay, competition with immobilised ligand",1 µM,100
CN(c1nccc(-c2cnn3ncccc23)n1)C1CC1,binding,1 µM,85
CS(=O)(=O)NCC[C@H](NC(=O)c1cncc2c1cnn2-c1ccc(F)cc1)c1ccnc(S(C)(=O)=O)c1,"cell-free assay, competition with immobilised ligand",1 µM,100
c1cnn2ncc(-c3ccnc(N4CCC45COC5)n3)c2c1,binding,1 µM,79
C[C@@H]1CN(c2cc(-c3n[nH]c4ccc(OC5(C)CC5)cc34)ncn2)C[C@H](C)O1,"cell-free assay, competition with immobilised ligand",0.1 µM,100
O=C(NCC1CCOCC1)c1n[nH]cc1NC(=O)c1c(F)cccc1F,"binding, competition with immobilised ligand",1 µM,100
